High-throughput results as filed in PubChem.
This is a sample that favours compounds with a hit; in the whole collection about 1.5% have one here.
PKA-R2B activ: activates the human PKA-R2B holoenzyme complex | P22694+P31323 | PKA-R2B holoenzyme dissociation, Cy5-IP20 fluorescence polarization; R2B truncated from residue 108, S112A mutant; 0% DMSO only, 100% 113 µM cGMP | activation, % at 11.4 µM | 340,000 tested, 0.079% active | AID 504700;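 active = activation above a cutoff set at the mean over all compounds plus 3 SD, cut at about 18% in these data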;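 also: higher means more holoenzyme dissociation and a rise in polarization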
Target sequence (P31323 whole entry, looked up, other chains not shown, the tested form may be a part): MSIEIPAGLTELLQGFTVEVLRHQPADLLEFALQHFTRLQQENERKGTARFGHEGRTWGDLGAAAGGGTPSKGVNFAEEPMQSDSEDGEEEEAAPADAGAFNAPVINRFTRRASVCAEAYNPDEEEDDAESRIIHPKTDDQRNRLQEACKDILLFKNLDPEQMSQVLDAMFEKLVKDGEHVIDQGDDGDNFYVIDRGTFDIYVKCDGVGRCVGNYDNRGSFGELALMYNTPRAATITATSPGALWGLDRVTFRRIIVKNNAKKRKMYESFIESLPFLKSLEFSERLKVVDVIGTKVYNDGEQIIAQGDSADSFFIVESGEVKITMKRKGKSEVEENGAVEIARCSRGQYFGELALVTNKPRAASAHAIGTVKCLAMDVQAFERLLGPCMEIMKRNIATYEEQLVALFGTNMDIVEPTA
SIRT5 block: blocks human SIRT5 desuccinylation of peptide | Q9NXA8 | Purified SirT5, succinyl-peptide AMC, trypsin-coupled fluorescence | AID 652115 | inhibition, % at 15 µM | 330,000 tested, 1.1% active; in the data active = inhibition above about 15%
CRFBP-R2 block: blocks CRF-induced signaling of the CRF-BP/CRF-R2 complex; HEK293 CRF-R2/CRF-BP, CRF-induced calcium fluorescence; inhibition, % at 11.8 µM; 350,000 tested, 0.59% active; AID 588475;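 active = inhibition of the ligand-induced calcium signal above about 50% at the single tested concentration, limit read from the data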
S100A4 MyoIIA: S100A4-myosin IIA interaction inhibition; 360,000 tested, 0.14% active; inhibition, % at 10.7 µM; S100A4/TAMRA-MyoIIA peptide fluorescence polarization; P26447;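 active = mean inhibition of at least 70% across replicates, with every replicate also reaching that level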
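System – human S100A4 monomer protein, biochemical binding assay · Buffer or medium – Calcium-containing HEPES buffer, pH 7.2 · Timing – 5 min between mix addition and reading · Also added – TAMRA-labelled myosin IIA heavy-chain peptide probe, 5 nM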
PKA-R1A activ: activators of PKA-R1A complex; P00514+P68181; PKA-R1A dissociation, Cy5-IP20 fluorescence polarization; scaled: DMSO 0%, 113 µM cGMP 100%; activation, % at 11.4 µM; 340,000 tested, 0.083% active;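 active = percent activation above the mean of all tested compounds plus 3 SD, cut at about 19% in these data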;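 also: higher means more PKAc released from R1A so a rise in polarization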
* hit, by the source's call; · = not tested or not shown.

SMILES	PKA-R2B activ	SIRT5 block	CRFBP-R2 block	S100A4 MyoIIA	PKA-R1A activ
NC1=NN=C(c2ccc3c(c2)OCCO3)CS1	-3	15*	1	-4	-9
Cc1[nH]c2ccccc2c1SCc1nnc(SCc2ccccc2)n1C	-3	-2	115*	-20	-8
CCCCCNC1=CC(=O)CC(c2ccccc2)C1 (stereo not drawn)	-8	·	81*	·	-8
C[C@@H]1CN([C@@H](C)CO)C(=O)c2cc(NS(C)(=O)=O)ccc2O[C@@H](C)CCCCO[C@H]1CN(C)S(=O)(=O)c1ccc(Cl)cc1	·	-6	·	-7	·
Cc1ccc(S(=O)(=O)N[C@@H]2C=C[C@@H](CC(=O)N3CCN(c4ccccc4)CC3)O[C@@H]2CO)cc1	·	-2	·	-6	·
O=C(NC[C@@H]1[C@H](c2ccccc2)[C@H](CO)N1Cc1ccccn1)C1CC1	·	-4	·	9	·
COc1cccc(C2CC(c3ccc(Br)cc3)=NN2C(=O)c2ccncc2)c1OC (stereo not drawn)	-18	112*	0	0	-11
C[C@H]1CN([C@@H](C)CO)C(=O)Cc2cc(NC(=O)C3CC3)ccc2O[C@@H]1CN(C)Cc1ccncc1	·	1	·	3	·
C[C@H]1CN([C@@H](C)CO)C(=O)c2cc(NC(=O)Nc3ccc4c(c3)OCO4)ccc2O[C@H]1CN(C)C(=O)Nc1ccc2c(c1)OCO2	·	16*	·	-15	·
C[C@@H]1CCCCO[C@@H](CN(C)Cc2ccc(C(F)(F)F)cc2)[C@@H](C)CN([C@H](C)CO)C(=O)c2cc(NS(=O)(=O)c3ccccc3)ccc2O1	·	1	·	0	·
O=c1c2c(C(F)(F)F)cc(C(F)(F)F)nc2[nH]n1-c1ccccc1	2	2	12	-1	4
O=C(CC(CC(=O)c1ccccc1)c1ccccc1)c1ccccc1	-4	-2	3	-1	-12
C[C@H]1CN([C@@H](C)CO)C(=O)c2cccc(NS(C)(=O)=O)c2O[C@H]1CN(C)S(=O)(=O)c1ccccc1	·	-1	·	-1	·
CCC(=O)Nc1ccc2c(c1)OC[C@H](C)N(C(=O)CC1CC1)C[C@H](C)[C@H](OC)CN(C)C2=O	·	5	·	96*	·
C[C@H](CO)N1C[C@H](C)[C@H](CN(C)C(=O)C2CCCCC2)OCCCC[C@H](C)Oc2ccc(NC(=O)C3CCCCC3)cc2C1=O	·	3	·	10	·
C[C@H]1CN([C@@H](C)CO)C(=O)c2ccccc2-c2ccccc2CO[C@H]1CN(C)Cc1ccccc1C(F)(F)F	·	17*	·	-23	·
COc1ccc(CNC(=O)Nc2cccs2)cc1OC	-11	·	62*	·	-5
COc1ccc(OCc2cccc(C(=O)Nn3cc([N+](=O)[O-])cn3)c2)cc1	0	-1	53*	1	-10
CC(C)CC1C(=O)N(Cc2cn(CC3CCCCC3)nn2)CCS(=O)(=O)N1Cc1ccc(-c2ccc(Cl)c(Cl)c2)cc1 (stereo not drawn)	-13	19*	5	0	0
O=C(Cc1ccc(Cl)cc1)Nc1ccc(CN2CCCCC2)cc1	1	80*	-9	1	-1
CCCNC(=O)N1C[C@H](O)COC[C@@H]2O[C@H](CC(=O)N[C@H]3CCN(Cc4ccccc4)C3)CC[C@H]21	·	6	·	87*	·
C[C@@H]1CN([C@H](C)CO)C(=O)c2cc(NS(C)(=O)=O)ccc2O[C@@H]1CN(C)C(=O)Nc1ccc(F)cc1	·	-1	·	8	·
O=C(Nc1ccc2c(c1)OCO2)c1ccc2c(c1)S(=O)(=O)c1ccccc1C2=O	0	-1	-10	6	2
CC(C(=O)NCc1cccs1)N1C(=O)c2ccccc2C1=O (stereo not drawn)	2	19*	-3	-1	-8
C[C@H]1CN([C@@H](C)CO)C(=O)c2cc(-c3ccccc3F)cnc2O[C@@H]1CN(C)C(=O)NC1CCCC1	·	-1	·	-22	·
C[C@@H]1CCCCO[C@@H](CN(C)Cc2ccc(C(F)(F)F)cc2)[C@@H](C)CN([C@@H](C)CO)C(=O)c2cc(NS(=O)(=O)c3ccc(Cl)cc3)ccc2O1	·	16*	·	-1	·
COc1ccc(S(=O)(=O)N(C)C[C@H]2OCCCC[C@@H](C)Oc3ccc(NS(=O)(=O)c4ccc(F)cc4)cc3C(=O)N([C@@H](C)CO)C[C@H]2C)cc1	·	18*	·	-16	·
